Data: ChEMBL document CHEMBL1759862, “Tricyclic compounds containing nonenolizable cyano enones. A novel class of highly potent anti-inflammatory and cytoprotective agents” (J Med Chem, 2011)
Active and inactive are the calls of the source. No cut-off for these calls is given here.

Legend:
RAW264.7 [1] = assay: Antiinflammatory activity in mouse RAW264.7 cells assessed as inhibition of IFN-gamma induced NO production after 24 hrs by Griess reaction; assay type: functional, cell-based
Method in brief: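 RAW 264.7 cells exposed to serial concentrations of compound together with IFN-γ (10 ng/mL) for 24 h; NO in supernatants quantified by Griess reaction. IC50 tested over 0.1 pM to 10 μM in 10-fold steps; values averaged from two separate experiments.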

[2] = Antiinflammatory activity in CD-1 mouse Macrophage assessed as inhibition of IFN-gamma induced NO production after 48 hrs by Griess reaction; assay type: functional, cell-based
[3] = biological target: NAD(P)H dehydrogenase [quinone] 1 (Mus musculus) (UniProt Q64669); assay: Induction of NQO1 activity in mouse Hepa-1c1c7 cells after 48 hrs; assay type: cell-based
NAD(P)H dehydrogenase [quinone] 1 (Mus musculus), sequence (Q64669 whole entry): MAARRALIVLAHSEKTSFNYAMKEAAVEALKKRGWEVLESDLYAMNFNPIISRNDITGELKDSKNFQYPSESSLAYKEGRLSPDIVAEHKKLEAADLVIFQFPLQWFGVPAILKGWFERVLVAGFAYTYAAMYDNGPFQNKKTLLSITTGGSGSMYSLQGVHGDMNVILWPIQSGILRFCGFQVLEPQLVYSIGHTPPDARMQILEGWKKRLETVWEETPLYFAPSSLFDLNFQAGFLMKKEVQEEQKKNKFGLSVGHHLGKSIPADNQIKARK

[4] = Cytotoxicity against CD-1 mouse macrophages at 10 uM; assay type: cell-based; conditions: macrophage
RAW264.7 [5] = assay: Induction of HO-1 expression in mouse RAW264.7 cells at 30 nM after 6 hrs by Western blotting; assay type: functional, cell-based
Method in brief: (§1)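 RAW cells treated with compound for 6 h (30–300 nM range); HO-1 detected in total cell lysates by Western blot.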

RAW264.7 [6] = assay: Induction of HO-1 expression in mouse RAW264.7 cells at 300 nM after 6 hrs by Western blotting; assay type: functional, cell-based; method in brief: as §1
RAW264.7 [7] = assay: Induction of HO-1 expression in mouse RAW264.7 cells at 10 nM after 6 hrs by Western blotting; assay type: functional, cell-based
Method in brief: (§2)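 RAW 264.7 macrophages were exposed to compound at 10–100 nM for 6 h. HO-1 protein was detected by Western blot of total cell lysates.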

RAW264.7 [8] = assay: Induction of HO-1 expression in mouse RAW264.7 cells at 100 nM after 6 hrs by Western blotting; assay type: functional, cell-based; method in brief: as §2
[9] = Mus musculus, CD-1, Macrophage, 48 h

SMILES | IC50 (RAW264.7 [1]; Mus musculus, RAW264.7, 24 h) | Activity [4] | further results
CC1(C)C(=O)C(C#N)=C[C@]2(C)C3=CC(=O)CC[C@]3(C(=O)OCOCC[Si](C)(C)C)CC[C@@H]12 (racemic) | 150 nM |  | 
CC1(C)C(=O)C(C#N)=C[C@@]2(C)C3=CC(=O)C(C#N)=C[C@@]3(C)CC[C@H]12 |  | Non-toxic | IC50 [2, 9]: 1.3 nM; CD [3]: 19 nM
C=C[C@]12C=C(C#N)C(=O)C=C1[C@@]1(C)C=C(C#N)C(=O)C(C)(C)[C@@H]1CC2 (racemic) | 10 nM |  | Activity (RAW264.7 [5]): Active; CD [3]: 30 nM
CC1(C)C(=O)C(C#N)=C[C@]2(C)C3=CC(=O)C(C(N)=O)=C[C@]3(C)CC[C@@H]12 (racemic) |  | Non-toxic | 
COC(=O)C#C[C@]12C=C(C#N)C(=O)C=C1[C@@]1(C)C=C(C#N)C(=O)C(C)(C)[C@@H]1CC2 (racemic) | 20 nM |  | Activity (RAW264.7 [6]): Active; Activity (RAW264.7 [5]): Active; CD [3]: 85 nM
C[C@@H]1C[C@H]2[C@@H]3CCC4=CC(=O)C=C[C@]4(C)[C@@]3(F)[C@@H](O)C[C@]2(C)[C@@]1(O)C(=O)CO [DEXAMETHASONE] | 20 nM |  | 
CC1(C)C(=O)C(C#N)=C[C@]2(C)C3=CC(=O)C(C#N)=C[C@]3(C#C[Si](C)(C)C(C)(C)C)CCC12 (mixture of isomers) | 80 nM |  | CD [3]: 150 nM
C#C[C@]12C=C(C#N)C(=O)C=C1[C@@]1(C)C=C(C#N)C(=O)C(C)(C)[C@@H]1CC2 [listing 1 of 2 here] |  |  | Activity (RAW264.7 [7]): Active; CD [3]: 2.7 nM; Activity (RAW264.7 [8]): Active
COC[C@]12CCC(=O)C=C1[C@@]1(C)C=C(C#N)C(=O)C(C)(C)[C@@H]1CC2 (racemic) | 40 nM |  | 
CC1(C)C(=O)C(C#N)=C[C@]2(C)C3=CC(=O)C(C#N)=C[C@]3(C)CC[C@@H]12 (racemic) | 23 nM | Non-toxic | IC50 ([2]; macrophage): 2.1 nM
CC1(C)C(=O)C(C(=O)O)=C[C@]2(C)C3=CC(=O)C(C#N)=C[C@]3(C)CC[C@@H]12 (racemic) |  | Non-toxic | IC50 [2, 9]: > 600 nM
CC1(C)C(=O)C(C#N)=C[C@]2(C)C3=CC(=O)C(C#N)=C[C@]3(C#Cc3ccccc3)CC[C@@H]12 (racemic) | 50 nM |  | Activity (RAW264.7 [6]): Active; Activity (RAW264.7 [5]): Active
CC1(C)C(=O)C(C#N)=C[C@]2(C)C3=CC(=O)C=C[C@]3(C)CC[C@@H]12 |  |  | CD [3]: 170 nM
Cc1csc(C#C[C@]23C=C(C#N)C(=O)C=C2[C@@]2(C)C=C(C#N)C(=O)C(C)(C)[C@@H]2CC3)n1 (racemic) | 20 nM |  | Activity (RAW264.7 [6]): Active; Activity (RAW264.7 [5]): Active
C[C@]12CCC(=O)C=C1CC[C@@H]1[C@@H]2[C@@H](O)C[C@@]2(C)[C@H]1CC[C@]2(O)C(=O)CO [HYDROCORTISONE] | 61 nM | Non-toxic | IC50 [2, 9]: 10 nM
CC1(C)C(=O)C(C#N)=C[C@]2(C)C3=CC(=O)CC[C@]3(CO[Si](C)(C)C(C)(C)C)CC[C@@H]12 (racemic) | 480 nM |  | 
CCC#C[C@]12C=C(C#N)C(=O)C=C1[C@@]1(C)C=C(C#N)C(=O)C(C)(C)[C@@H]1CC2 (racemic) | 20 nM |  | 
COC(=O)[C@]12CCC(=O)C=C1[C@@]1(C)C=C(C#N)C(=O)C(C)(C)[C@@H]1CC2 (racemic) | 290 nM |  | 
C#C[C@]12CCC(=O)C=C1[C@@]1(C)C=C(C#N)C(=O)C(C)(C)[C@@H]1CC2 (racemic) | 83 nM |  | 

SMILES | IC50 (RAW264.7 [1]; Mus musculus, RAW264.7, 24 h) | Activity [4] | further results
CC1(C)C(=O)C(C#N)=C[C@]2(C)C3=CC(=O)C(C#N)=C[C@]3(C#Cc3nccn3COCC[Si](C)(C)C)CC[C@@H]12 (racemic) | 35 nM |  | Activity (RAW264.7 [5]): Active
CC1(C)C(=O)C(C#N)=C[C@]2(C)C3=CC(=O)C(C#N)=C[C@]3(C#CC(=O)O)CC[C@@H]12 (racemic) | 100 nM |  | CD [3]: 150 nM
CC1(C)C(=O)C(C#N)=C[C@]2(C)C3=CC(=O)C(C#N)=C[C@]3(C#Cc3nccs3)CCC12 (mixture of isomers) | 10 nM |  | Activity (RAW264.7 [6]): Active; Activity (RAW264.7 [5]): Active; CD [3]: 35 nM
CC1(C)C(=O)C(C#N)=C[C@]2(C)C3=CC(=O)C[C@@H](O)[C@]3(C)CC[C@@H]12 (racemic) |  | Non-toxic | 
CC1(C)C(=O)C(C#N)=C[C@]2(C)C3=CC(=O)CC[C@]3(C=O)CC[C@@H]12 (racemic) | 83 nM |  | 
COC(=O)C1=C[C@]2(C)CC[C@H]3C(C)(C)C(=O)C(C#N)=C[C@]3(C)C2=CC1=O (racemic) |  | Non-toxic | 
CC1(C)C(=O)C(C#N)=C[C@]2(C)C3=CC(=O)C(C#N)=C[C@]3(C#CC#N)CC[C@@H]12 (racemic) | 4 nM |  | Activity (RAW264.7 [5]): Active
CC1(C)C(=O)C(C#N)=C[C@]2(C)C3=CC(=O)CCCC3(F)CC[C@@H]12 (mixture of isomers) | 360 nM |  | 
CC1(C)C(=O)C(C#N)=C[C@]2(C)C3=CC(=O)C(C#N)=C[C@]3(C)CC[C@@H]12 [listing 1 of 2 here] |  |  | IC50 ([2]; macrophage): 14 nM
CC1(C)C(=O)C(C#N)=C[C@]2(C)C3=CC(=O)CC[C@]3(C(N)=O)CC[C@@H]12 (racemic) | > 10000 nM |  | 
CC#C[C@]12C=C(C#N)C(=O)C=C1[C@@]1(C)C=C(C#N)C(=O)C(C)(C)[C@@H]1CC2 (racemic) | 5 nM |  | CD [3]: 7.5 nM
CC1(C)C(=O)C(C#N)=C[C@@]2(C)C3=CC(=O)C=C[C@@]3(C)CC[C@H]12 |  | Non-toxic | IC50 [2, 9]: 58 nM; CD [3]: 140 nM
CC1(C)C(=O)C(C#N)=C[C@]2(C)C3=CC(=O)CC[C@]3(C)CC[C@@H]12 (racemic) | 57 nM | Non-toxic | IC50 [2, 9]: 19 nM
COC(=O)C1=C[C@]2(C)C3=CC(=O)C(C#N)=C[C@]3(C)CC[C@H]2C(C)(C)C1=O (racemic) |  | Non-toxic | IC50 [2, 9]: > 60 nM
COC(=O)[C@]12CCC(C)(C)C[C@H]1[C@H]1C(=O)C=C3[C@@]4(C)C=C(C#N)C(=O)C(C)(C)[C@@H]4CC[C@@]3(C)[C@]1(C)CC2 [BARDOXOLONE METHYL] |  | Non-toxic | IC50 [2, 9]: 0.2 nM
CC(=O)OC[C@]12CCC(=O)C=C1[C@@]1(C)C=C(C#N)C(=O)C(C)(C)[C@@H]1CC2 (racemic) | 85 nM |  | 
CC1(C)C(=O)C(C#N)=C[C@]2(C)C3=CC(=O)C=C[C@]3(C)CC[C@@H]12 (racemic) [listing 1 of 2 here] |  |  | CD [3]: 160 nM
CC1(C)C(=O)C(C#N)=C[C@]2(C)C3=CC(=O)C(C#N)=C[C@]3(C#C[Si](C)(C)C)CC[C@@H]12 |  |  | Activity (RAW264.7 [7]): Active; CD [3]: 3 nM; Activity (RAW264.7 [8]): Active
CC(=O)O[C@@H]1CCC=C2[C@@]3(C)C=C(C#N)C(=O)C(C)(C)[C@@H]3CC[C@]21C (racemic) |  | Non-toxic | 

SMILES | IC50 (RAW264.7 [1]; Mus musculus, RAW264.7, 24 h) | Activity [4] | further results
CC1(C)C(=O)C(C#N)=C[C@]2(C)C3=CCC[C@@H](O)[C@]3(C)CC[C@@H]12 (racemic) |  | Non-toxic | 
C#CC#C[C@]12C=C(C#N)C(=O)C=C1[C@@]1(C)C=C(C#N)C(=O)C(C)(C)[C@@H]1CC2 (racemic) | 3 nM |  | Activity (RAW264.7 [6]): Active; Activity (RAW264.7 [5]): Active
CC1(C)C(=O)C(C#N)=C[C@]2(C)C3=CC(=O)CC[C@]3(C#N)CC[C@@H]12 (racemic) | 64 nM |  | 
CC1(C)C(=O)C(C#N)=C[C@]2(C)C3=CC(=O)CC[C@]3(CN)CC[C@@H]12 (racemic) | 240 nM |  | 
CC1(C)C(=O)C(C#N)=C[C@@]2(C)C3=CC(=O)CC[C@@]3(C)CC[C@H]12 |  | Non-toxic | IC50 [2, 9]: 26 nM
CC[C@]12C=C(C#N)C(=O)C=C1[C@@]1(C)C=C(C#N)C(=O)C(C)(C)[C@@H]1CC2 (racemic) | 10 nM |  | Activity (RAW264.7 [5]): Active; CD [3]: 18 nM
CC1(C)C(=O)C(C#N)=C[C@]2(C)C3=CC(=O)C(C#N)=C[C@]3(C#N)CC[C@@H]12 (racemic) | 115 nM |  | 
CC1(C)C(=O)C(C#N)=C[C@]2(C)C3=CC(=O)C(C#N)=C[C@]3(C#C[Si](C)(C)C)CC[C@@H]12 (racemic) | 3 nM |  | 
C#C[C@]12C=C(C#N)C(=O)C=C1[C@@]1(C)C=C(C#N)C(=O)C(C)(C)[C@@H]1CC2 [listing 2 of 2 here] |  |  | IC50 (RAW264.7 [1]; raw264.7): 3 nM
CC(C)(C)OC(=O)NC[C@]12CCC(=O)C=C1[C@@]1(C)C=C(C#N)C(=O)C(C)(C)[C@@H]1CC2 (racemic) | 64 nM |  | 
CC1(C)C(=O)C(C#N)=C[C@]2(C)C3=CC(=O)C(C#N)=C[C@]3(C#Cc3ncc[nH]3)CC[C@@H]12 (racemic) | 400 nM |  | 
CC(=O)O[C@@H]1CC(=O)C=C2[C@@]3(C)C=C(C#N)C(=O)C(C)(C)[C@@H]3CC[C@]21C (racemic) |  | Non-toxic | 
CC1(C)C(=O)C(C#N)=C[C@]2(C)C3=CC(=O)CC[C@]3(CO)CC[C@@H]12 (racemic) | 350 nM |  | 
CC1(C)C(=O)C(C#N)=C[C@]2(C)C3=CC(=O)CC[C@]3(C(=O)O)CC[C@@H]12 (racemic) | 83 nM |  | 
CC1(C)C(=O)C(C#N)=C[C@]2(C)C3=CC(=O)C(C#N)=C[C@]3(C)CC[C@@H]12 [listing 2 of 2 here] |  |  | CD [3]: 150 nM
CC1(C)C(=O)C(C#N)=C[C@]2(C)C3=CC(=O)C=C[C@]3(C)CC[C@@H]12 (racemic) [listing 2 of 2 here] | 87 nM | Non-toxic | 
CC[C@]12CCC(=O)C=C1[C@@]1(C)C=C(C#N)C(=O)C(C)(C)[C@@H]1CC2 (racemic) | 80 nM |  | 
CC1(C)C(=O)C(C#N)=C[C@]2(C)C3=CC(=O)C(C(=O)O)=C[C@]3(C)CC[C@@H]12 (racemic) |  | Non-toxic | 
